In the RNAGym collection of RNA variant scans (doi:10.1126/science.aae0568):
Variants at the floor of the assay were thinned out.

B1: tRNA (parent)
chain: GUUCCGUUGGCGUAAUGGUAACGCGUCUCCCUCCUAAGGAGAAGACUGCGGGUUCGAGUCCCGUACGGAACG

Variants of: B1
Test: yeast fitness relative to wild type (ratio to wild type); higher = fitter; tRNA-Arg(CCU), competitive growth, 37 C, YPD
Procedure, shortened: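 The tRNA-Arg(CCU) gene variants were made by chemical synthesis with a 3% per-site mutation rate at 69 sites and inserted at the native genomic locus of Saccharomyces cerevisiae. After pooling, the strains were competed in YPD at 37°C for 24 hours in six parallel replicates. Gene amplicons from the start population and each end population were read by 100-nucleotide paired-end sequencing, and Darwinian fitness relative to wild type was taken from genotype frequency changes. Genotypes needed ≥ 100 starting reads, and estimates < 0.5 were set to 0.5.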

Row | Variant | yeast fitness
1 | C33U C34A A36G A42U C49U | 0.571
2 | C33G C34G U35A G44A | ≤ 0.5
3 | C33U A42C A65G | 0.58
4 | C34A A42C U59A G67C | ≤ 0.5
5 | C34A G38C A43U | 0.588
6 | C33G U47A U64G | 0.77
7 | C34G A37U C49G A57G A65G C66U | ≤ 0.5
8 | C34A G39A | 0.734
9 | C33U C60U | 0.629
10 | C33U C60G | 0.607
11 | C34A C49A C60G A65C | ≤ 0.5
12 | C33G C55U G56C A69C | 0.831
13 | C33U G39C A57U | 0.643
14 | C33U C34A A43C | ≤ 0.5
15 | C33G C34A A40C | ≤ 0.5
16 | C34A G51A C61G A69U | 0.606
17 | C33G A37G A40C C49G G67C | ≤ 0.5
18 | C33G A42U C60G | ≤ 0.5
19 | C33U C62U | 0.717
20 | C33G G39C A69C | ≤ 0.5
21 | C33G G38A G41A | ≤ 0.5
22 | C33G U54G | ≤ 0.5
23 | C33G U54C | 0.519
24 | C33G U54A | ≤ 0.5

Row | Variant | yeast fitness
25 | C33U C34G A45C C60A | ≤ 0.5
26 | C33G C61A C66U | 0.583
27 | C34A A69U | 0.858
28 | C34A A69C | 0.752
29 | C34A C49A G51C | 0.591
30 | C33U G51A A57U | ≤ 0.5
31 | C34A C49A G63U G67A | ≤ 0.5
32 | C33U G50A | 0.626
33 | C33G G56C | 0.679
34 | C33G C62U A70C | 0.618
35 | C34A A57U | 0.529
36 | C33U C49A G68C | ≤ 0.5
37 | C33G C34A A43G C55A | 0.635
38 | C33G G41C | 0.58
39 | C34A G68A | 0.647
40 | C33G A43G G58A G67A A69U | 0.573
41 | C33U U53A G58C | ≤ 0.5
42 | C33G G52C C61U | 0.566
43 | C33U A43U G44A C49G G50C C61U C66U | ≤ 0.5
44 | C33G G39A C49G U54A | ≤ 0.5
45 | C33U G58C | 0.635
46 | C34A G44C G68A | ≤ 0.5
47 | C33U A43C G48A G63C | ≤ 0.5
48 | C33G G52C C61U U64C | ≤ 0.5

Row | Variant | yeast fitness
49 | C33U C49U A69U | 0.564
50 | C34G A36G C60G | 0.642
51 | C33U G67A | 0.776
52 | C33U G67C | 0.839
53 | C33G C61U C62G C66U | ≤ 0.5
54 | C33U G44A | 0.652
55 | C33G A42C G67A | ≤ 0.5
56 | C33U G41C | 0.708
57 | C33U G41A | 0.721
58 | C33U A65C C66U | 0.59
59 | C33G C34U G38C | ≤ 0.5
60 | C34A A42C C60G | ≤ 0.5
61 | C33U G58C C62A C66G | ≤ 0.5
62 | C33G C34A A43G C61U A65C | ≤ 0.5
63 | C33G U47A C61A C66U | ≤ 0.5
64 | C33U A45C | 0.703
65 | C33G A57C | ≤ 0.5
66 | C33G A57U | ≤ 0.5
67 | C34A A37G A57U | 0.616
68 | C33U A36G | 0.662
69 | C33G A37C A45C | ≤ 0.5
70 | C33G C60U A69U | ≤ 0.5
71 | C34G A37C G58C | ≤ 0.5
72 | C34A U53A G67A | ≤ 0.5

Row | Variant | yeast fitness
73 | C33G G48A U64A | 0.613
74 | C34A G41A | 0.782
75 | C33U A40C A45C C60G A65C | ≤ 0.5
76 | C34A C62G | 0.675
77 | C33U A43G C62G | ≤ 0.5
78 | C33G U59A C60G C61G | ≤ 0.5
79 | C33G A40G U59A | ≤ 0.5
80 | C34A C61G | ≤ 0.5
81 | C33U G41C C55A A69C | ≤ 0.5
82 | C34A A37U G52A | ≤ 0.5
83 | C33G A45U C46U | ≤ 0.5
84 | C33G U47G C66U | 0.56
85 | C34A C55A | 0.566
86 | C33G A40C | 0.697
87 | C33G A40G | 0.615
88 | C33G U47C C62A | 0.601
89 | C33G A42G G52A C62A A69U A70U | ≤ 0.5
90 | C33G G41C A43C C61U C66U | ≤ 0.5
91 | C33U U53C | 0.574
92 | C33G A37G A43C U47C G58C | ≤ 0.5
93 | C33U A37U G51C A65U | 0.584
94 | C33G C34G U35C C46U | ≤ 0.5
95 | C33G C34U C55U A65U G68C | ≤ 0.5
96 | C33U G50C A57C | 0.623

Row | Variant | yeast fitness
97 | C34A A40C A42U A65U G67A | ≤ 0.5
98 | C34A A37U | 0.741
99 | C33U A42U G68A A70G | 0.534
100 | C34A C49U | 0.826
101 | C33U A43G U47C | 0.563
102 | C34A U47A C61G | ≤ 0.5
103 | C34A A37G G41A | ≤ 0.5
104 | C33U A69U | 0.788
105 | C33G C34G A43G C46G | ≤ 0.5
106 | C33G G38C C55A A65U | 0.665
107 | C34A A37G C61A | ≤ 0.5
108 | C34A A40G U47A C66G A69C A70C | 0.693
109 | C33U U64G A70C | 0.555
110 | C34G A36G G52A C66U | ≤ 0.5
111 | C33U C34G C62A | ≤ 0.5
112 | C33G G51C C66G G67C | ≤ 0.5
113 | C34A A40G C66U | ≤ 0.5
114 | C33G A69U | 0.764
115 | C33G A69C | 0.742
116 | C34A C49U G58C | ≤ 0.5
117 | C33U C49U G51C C55U | ≤ 0.5
118 | C33G A45C | 0.684
119 | C33G C34U G68A | 0.582
120 | C33U C49G A65C | 0.504

Row | Variant | yeast fitness
121 | C33G U47G A57G A69U | 0.509
122 | C33G G41A U47A C61U A69U | ≤ 0.5
123 | C34A G51C | ≤ 0.5
124 | C33U G68A | 0.679
125 | C33U G41C G68C A69U | ≤ 0.5
126 | C33U G38A C49U C61A | ≤ 0.5
127 | C34G A37G | 0.725
128 | C34A C61G G68C | 0.538
129 | C33G C34U U53C C61U | ≤ 0.5
130 | C33U G63C | 0.545
131 | C33U G63A | 0.614
132 | C33U G56A | 0.682
133 | C33U C49A G58C A69U | 0.52
134 | C33G C61U G67A | 0.649
135 | C33G G51A | 0.626
136 | C33G G51C | ≤ 0.5
137 | C34G A37C G38A C66U | ≤ 0.5
138 | C33U G58U C61A | ≤ 0.5
139 | C34A A36U C55G C66A | ≤ 0.5
140 | C33U A57U U59C | 0.601
141 | C33U C49U | 0.849
142 | C33U C49A | 0.638
143 | C33G G50A | 0.614
144 | C34G A40C | 0.636

Row | Variant | yeast fitness
145 | C33U A43G | 0.672
146 | C33G G67A A69C | ≤ 0.5
147 | C33G G67U G68C A69U | ≤ 0.5
148 | C34A A42U A65C | ≤ 0.5
149 | C33U A40C A45C | 0.561
150 | C33G A40U G48C C60G | ≤ 0.5
151 | C34A U35A C49A C55U | ≤ 0.5
152 | C34A A70U | 0.924
153 | C33U G50C A70U | ≤ 0.5
154 | C34G A37C G44C | ≤ 0.5
155 | C34A U47C G51A A69U | ≤ 0.5
156 | C33U G48A U64G | 0.618
157 | C34A A42U A43C | 0.629
158 | C33U G38A | 0.866
159 | C33G G63U U64G | 0.665
160 | C33G G63U U64A | 0.553
161 | C34A G44C A70U | 0.54
162 | C34A G41A C46A | ≤ 0.5
163 | C34A G67A | 0.652
164 | C34A C49U G50C G58A | 0.869
165 | C34A A42U G68C | ≤ 0.5
166 | C33U U35C C61U | 0.555
167 | C34G A37C C60A | ≤ 0.5
